Data as given in ChEMBL document CHEMBL3871264, “Design of a novel thiophene inhibitor of 15-lipoxygenase-1 with both anti-inflammatory and neuroprotective properties” (Eur J Med Chem, 2016).
Calls of active or inactive are those of the source. The rule behind the calls is not given here.

Tests used:
[1] = target: T1, Polyunsaturated fatty acid lipoxygenase ALOX15 (Mus musculus) (UniProt P39654); assay: Inhibition of 15-LOX-1 in C57bl/6 mouse precision-cut lung slices assessed as reduction in LPS-stimulated IL-1beta mRNA expression level at 50 uM incubated for 20 hrs followed by LPS stimulation for 4 hrs in presence of linoleic acid by RT-qPCR analysis
T1 sequence (whole entry): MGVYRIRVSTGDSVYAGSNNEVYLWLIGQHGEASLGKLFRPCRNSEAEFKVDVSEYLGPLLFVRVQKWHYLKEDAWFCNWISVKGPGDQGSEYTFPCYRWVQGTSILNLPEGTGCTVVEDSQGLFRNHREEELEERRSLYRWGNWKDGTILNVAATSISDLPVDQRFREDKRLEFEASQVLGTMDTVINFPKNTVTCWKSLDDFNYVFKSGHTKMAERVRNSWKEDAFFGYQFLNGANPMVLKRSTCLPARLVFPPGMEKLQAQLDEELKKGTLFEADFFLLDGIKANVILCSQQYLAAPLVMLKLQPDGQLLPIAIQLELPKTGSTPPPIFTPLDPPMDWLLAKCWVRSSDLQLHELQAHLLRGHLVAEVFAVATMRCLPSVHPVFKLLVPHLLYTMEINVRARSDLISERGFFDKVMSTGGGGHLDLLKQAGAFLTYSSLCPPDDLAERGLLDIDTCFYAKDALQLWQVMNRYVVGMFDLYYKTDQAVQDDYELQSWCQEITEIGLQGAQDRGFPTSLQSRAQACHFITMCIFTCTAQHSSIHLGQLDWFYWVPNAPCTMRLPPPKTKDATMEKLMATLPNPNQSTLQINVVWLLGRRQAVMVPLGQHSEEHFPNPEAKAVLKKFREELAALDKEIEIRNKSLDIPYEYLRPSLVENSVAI
Outline: (§1)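 Lung slices, 250 μm, were cut from agarose-filled lungs of male C57bl/6 mice aged 8-10 weeks and cultured at 37 °C in 5% CO2 in supplemented DMEM, 3 slices per well. Inhibitor was given for 20 h with 10 μM linoleic acid. For the last 4 h, 10 ng/ml LPS plus 10 ng/ml IFNγ were added. Read-out was RT-qPCR (10 ng cDNA, GAPDH assay included), in duplicate or triplicate wells, as fold change versus LPS/linoleic acid control, with 4-6 independent experiments.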

[2] = target: T1, Polyunsaturated fatty acid lipoxygenase ALOX15 (Mus musculus); assay: Inhibition of 15-LOX-1 in C57bl/6 mouse precision-cut lung slices assessed as reduction in LPS-stimulated IL-12b mRNA expression level at 5 uM incubated for 20 hrs followed by LPS stimulation for 4 hrs in presence of linoleic acid by RT-qPCR analysis; outline: as §1
[3] = target: T1, Polyunsaturated fatty acid lipoxygenase ALOX15 (Mus musculus); assay: Inhibition of 15-LOX-1 in mouse HT22 cells assessed as protection against glutamate-induced cell death by measuring increase in cell viability up to 20 uM cotreated with glutamate for 14 to 16 hrs by MTT assay; type: cell-based; settings: HT-22
Outline: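 HT-22 cells were seeded at 8x10^3 per well and incubated overnight. They were challenged with 4 mM glutamate in DMEM/10% FCS. Inhibitor was given either with glutamate (1-20 µM; PD146176 at 1 µM) or added at 5 or 10 µM 2, 4, 6 or 8 h after glutamate. After 14-16 h, MTT was added at 0.5 mg/mL for 1 h at 37 °C. Formazan was dissolved in DMSO and read at 570 nm minus 630 nm background, expressed relative to control. Three experiments were run with 6-8 replicates each.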

[4] = target: T1, Polyunsaturated fatty acid lipoxygenase ALOX15 (Mus musculus); assay: Inhibition of 15-LOX-1 in mouse HT22 cells assessed as inhibition of glutamate-induced lipid peroxidation at 10 uM incubated for 6 to 7 hrs by BODIPY 581/591 C11 staining based FACS analysis; type: cell-based; settings: HT-22
Outline: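 HT-22 cells were seeded at 5x10^4 per well and incubated overnight. They were then exposed to 4 mM glutamate in DMEM/10% FCS, with or without 10 µM test inhibitor or 1 µM PD146176, for 6-7 h or 14-16 h. Cells were stained with BODIPY 581/591 C11 at 2 µM final for 1 h at 37 °C. The red-to-green fluorescence shift was read by flow cytometry (488 nm excitation). At least 3 experiments were run, each in triplicate.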

[5] = target: T1, Polyunsaturated fatty acid lipoxygenase ALOX15 (Mus musculus); assay: Inhibition of 15-LOX-1 in C57bl/6 mouse precision-cut lung slices assessed as reduction in LPS-stimulated IL-6 mRNA expression level at 5 uM incubated for 20 hrs followed by LPS stimulation for 4 hrs in presence of linoleic acid by RT-qPCR analysis; outline: as §1
[6] = target: T1, Polyunsaturated fatty acid lipoxygenase ALOX15 (Mus musculus); assay: Inhibition of 15-LOX-1 in C57bl/6 mouse precision-cut lung slices assessed as reduction in LPS-stimulated IL-12b mRNA expression level at 50 uM incubated for 20 hrs followed by LPS stimulation for 4 hrs in presence of linoleic acid by RT-qPCR analysis; outline: as §1
[7] = target: T1, Polyunsaturated fatty acid lipoxygenase ALOX15 (Mus musculus); assay: Inhibition of 15-LOX-1 in mouse HT22 cells assessed as inhibition of glutamate-induced superoxide production in mitochondria at 10 uM incubated for 14 to 16 hrs by mitoSOX staining based FACS analysis; settings: HT-22
Outline: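 HT-22 cells were seeded at 5x10^4 per well and incubated overnight. They were then given 4 mM glutamate with or without 10 µM inhibitor or 1 µM PD146176 for 14-16 h. Cells were stained with MitoSOX at 2.5 µM final for 30 min at 37 °C, and fluorescence intensity was measured by flow cytometry (488 nm excitation). At least 3 experiments were run, each in triplicate.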

[8] = target: T1, Polyunsaturated fatty acid lipoxygenase ALOX15 (Mus musculus); assay: Inhibition of 15-LOX-1 in C57bl/6 mouse precision-cut lung slices assessed as reduction in LPS-stimulated iNOS mRNA expression level at 50 uM incubated for 20 hrs followed by LPS stimulation for 4 hrs in presence of linoleic acid by RT-qPCR analysis; outline: as §1

CCCCNC(=O)c1cc(-c2ccccc2)sc1N was tested, and the inhibition [1] was 50%, the inhibition [2] was “Active” and the inhibition [3] was “Dose-dependent effect”. For the same compound, the inhibition [4] was “Active”, the inhibition [5] was “Active” and the inhibition [6] was 50%. The inhibition [7] was “Active” and the inhibition [8] was 50%.
